PMC9321963 (Birth Defects Research, 2022)
Where “and” joins values, the source holds several entries; their conditions need not be identical. Equal entries are not always repeated. Where two headings read alike, the source gives them in different places.

Assays:
[1] = Toxicokinetics, rabbit main EFD study; settings: female, in vivo
pregnant rats [2] = assay: Rat DRF embryofetal developmental toxicity study; format: in vivo; settings: rat DRF EFD
[3] = Rat investigative embryofetal developmental toxicity study; format: in vivo; settings: female, Sprague-Dawley, rat, in vivo, oral
Procedure, shortened: (§1)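 Crl:OFA SD naïve time-mated females, 25 per group (plug day = GD0), under GLP and ICH S5(R2). Oral daily doses of 20, 40 or 60 mg/kg/day were given GD6–GD17; an extra 60 mg/kg/day group was dosed only GD8–GD11 (diaphragm formation). Suspension vehicle: 20% w/w Kolliphor HS 15 / 50% w/w PEG 400 in water. CO2 euthanasia and necropsy on GD21. Maternal endpoints were recorded, plus fetal weight, external and visceral exams.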

pregnant rats [4] = assay: as above; format: in vivo; settings: rat investigative EFD; for mean maternal body weight gain, % of controls: dosing and post dose periods
Procedure, shortened: as §1

PI4Kα = PI4Kα (Homo sapiens, UniProt P42356); assay: ADP-Glo Kinase Assay, PI4Kα; format: biochemical
PI4Kα, sequence (P42356 whole entry): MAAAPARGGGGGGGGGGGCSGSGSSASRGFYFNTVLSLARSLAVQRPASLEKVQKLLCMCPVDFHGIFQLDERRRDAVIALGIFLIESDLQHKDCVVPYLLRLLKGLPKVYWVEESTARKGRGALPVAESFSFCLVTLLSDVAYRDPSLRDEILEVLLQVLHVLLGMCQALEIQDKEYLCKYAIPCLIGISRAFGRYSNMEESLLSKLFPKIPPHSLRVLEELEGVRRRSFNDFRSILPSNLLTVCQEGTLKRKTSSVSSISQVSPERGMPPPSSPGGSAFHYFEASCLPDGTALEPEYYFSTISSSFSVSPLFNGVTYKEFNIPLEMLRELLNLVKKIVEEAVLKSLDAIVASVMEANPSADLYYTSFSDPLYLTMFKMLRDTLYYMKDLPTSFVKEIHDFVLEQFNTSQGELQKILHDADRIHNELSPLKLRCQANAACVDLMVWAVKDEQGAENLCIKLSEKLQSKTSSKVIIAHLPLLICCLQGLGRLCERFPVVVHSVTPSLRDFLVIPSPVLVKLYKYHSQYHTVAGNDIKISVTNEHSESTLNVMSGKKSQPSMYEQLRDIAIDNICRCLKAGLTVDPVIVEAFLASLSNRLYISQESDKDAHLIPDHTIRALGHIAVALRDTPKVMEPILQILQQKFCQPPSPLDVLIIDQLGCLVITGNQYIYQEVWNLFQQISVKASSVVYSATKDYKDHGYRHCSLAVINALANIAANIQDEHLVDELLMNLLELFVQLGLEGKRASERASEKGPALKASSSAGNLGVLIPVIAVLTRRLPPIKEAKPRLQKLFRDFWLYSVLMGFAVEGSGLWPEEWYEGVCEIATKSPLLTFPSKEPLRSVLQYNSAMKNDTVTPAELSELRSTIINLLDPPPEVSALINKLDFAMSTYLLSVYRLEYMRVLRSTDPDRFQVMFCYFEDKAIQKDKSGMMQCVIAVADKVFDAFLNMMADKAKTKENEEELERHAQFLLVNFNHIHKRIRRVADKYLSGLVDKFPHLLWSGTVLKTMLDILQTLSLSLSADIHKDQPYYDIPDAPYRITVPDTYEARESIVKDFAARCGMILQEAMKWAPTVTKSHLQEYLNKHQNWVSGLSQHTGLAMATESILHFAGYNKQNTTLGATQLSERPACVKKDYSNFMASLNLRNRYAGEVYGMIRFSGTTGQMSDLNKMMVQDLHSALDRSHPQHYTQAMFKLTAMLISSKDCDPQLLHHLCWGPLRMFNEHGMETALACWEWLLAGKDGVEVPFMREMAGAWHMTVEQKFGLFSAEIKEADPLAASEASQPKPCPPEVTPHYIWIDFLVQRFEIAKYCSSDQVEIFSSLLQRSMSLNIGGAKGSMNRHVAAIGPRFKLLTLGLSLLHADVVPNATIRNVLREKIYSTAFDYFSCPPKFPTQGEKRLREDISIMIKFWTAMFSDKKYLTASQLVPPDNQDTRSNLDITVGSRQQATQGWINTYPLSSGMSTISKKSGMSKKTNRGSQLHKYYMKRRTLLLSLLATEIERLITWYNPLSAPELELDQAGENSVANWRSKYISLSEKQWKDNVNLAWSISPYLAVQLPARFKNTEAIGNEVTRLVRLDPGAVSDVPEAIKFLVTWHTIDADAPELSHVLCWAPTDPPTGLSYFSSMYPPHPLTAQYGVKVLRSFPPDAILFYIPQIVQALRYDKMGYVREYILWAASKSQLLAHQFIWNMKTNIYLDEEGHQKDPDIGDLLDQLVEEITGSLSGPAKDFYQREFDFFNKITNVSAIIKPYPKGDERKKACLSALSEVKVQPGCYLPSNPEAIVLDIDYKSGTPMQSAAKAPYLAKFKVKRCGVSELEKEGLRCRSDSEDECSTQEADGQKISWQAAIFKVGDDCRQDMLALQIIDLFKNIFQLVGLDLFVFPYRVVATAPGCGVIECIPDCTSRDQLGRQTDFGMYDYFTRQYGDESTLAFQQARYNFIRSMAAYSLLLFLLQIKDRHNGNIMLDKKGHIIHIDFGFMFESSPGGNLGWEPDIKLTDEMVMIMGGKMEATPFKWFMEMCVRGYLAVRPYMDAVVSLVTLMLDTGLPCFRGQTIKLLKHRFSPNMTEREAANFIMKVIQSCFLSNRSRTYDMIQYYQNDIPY

PI3Kγ = PI3Kγ (Homo sapiens, UniProt P48736); assay: ADP-Glo Kinase Assay, PI3Kγ; format: biochemical
PI3Kγ, sequence (P48736 whole entry): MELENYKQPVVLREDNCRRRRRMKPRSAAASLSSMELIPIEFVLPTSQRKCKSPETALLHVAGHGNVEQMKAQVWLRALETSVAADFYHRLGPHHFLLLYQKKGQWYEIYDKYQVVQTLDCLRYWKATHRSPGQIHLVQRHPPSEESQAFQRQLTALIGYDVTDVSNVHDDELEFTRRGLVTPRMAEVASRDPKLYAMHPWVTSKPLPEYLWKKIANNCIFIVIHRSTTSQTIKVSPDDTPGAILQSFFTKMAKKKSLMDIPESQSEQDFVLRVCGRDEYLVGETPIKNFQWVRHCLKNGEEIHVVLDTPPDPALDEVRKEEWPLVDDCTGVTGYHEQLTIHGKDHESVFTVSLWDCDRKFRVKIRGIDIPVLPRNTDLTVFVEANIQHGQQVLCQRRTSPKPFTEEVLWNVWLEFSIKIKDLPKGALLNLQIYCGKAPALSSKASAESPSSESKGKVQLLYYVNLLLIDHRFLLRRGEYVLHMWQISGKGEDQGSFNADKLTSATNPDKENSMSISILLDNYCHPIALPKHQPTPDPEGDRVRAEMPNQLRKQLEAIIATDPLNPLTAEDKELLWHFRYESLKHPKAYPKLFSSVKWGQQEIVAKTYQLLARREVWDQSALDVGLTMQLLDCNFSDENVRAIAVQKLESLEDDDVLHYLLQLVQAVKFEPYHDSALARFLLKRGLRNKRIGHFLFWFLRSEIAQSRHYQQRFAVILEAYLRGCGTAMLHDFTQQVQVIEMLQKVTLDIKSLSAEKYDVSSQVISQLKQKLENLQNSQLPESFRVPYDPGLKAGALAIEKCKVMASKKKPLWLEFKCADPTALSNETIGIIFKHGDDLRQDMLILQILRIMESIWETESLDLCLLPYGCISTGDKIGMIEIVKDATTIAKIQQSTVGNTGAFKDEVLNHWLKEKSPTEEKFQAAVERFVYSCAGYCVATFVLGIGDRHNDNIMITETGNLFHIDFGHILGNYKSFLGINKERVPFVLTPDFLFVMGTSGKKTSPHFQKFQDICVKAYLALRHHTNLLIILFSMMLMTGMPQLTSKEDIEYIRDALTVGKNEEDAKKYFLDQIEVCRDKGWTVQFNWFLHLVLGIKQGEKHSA

AhR = molecular target: T1, AhR (Homo sapiens, UniProt P35869); assay: In vitro off-target inhibition, AhR
T1 sequence (P35869 11-848): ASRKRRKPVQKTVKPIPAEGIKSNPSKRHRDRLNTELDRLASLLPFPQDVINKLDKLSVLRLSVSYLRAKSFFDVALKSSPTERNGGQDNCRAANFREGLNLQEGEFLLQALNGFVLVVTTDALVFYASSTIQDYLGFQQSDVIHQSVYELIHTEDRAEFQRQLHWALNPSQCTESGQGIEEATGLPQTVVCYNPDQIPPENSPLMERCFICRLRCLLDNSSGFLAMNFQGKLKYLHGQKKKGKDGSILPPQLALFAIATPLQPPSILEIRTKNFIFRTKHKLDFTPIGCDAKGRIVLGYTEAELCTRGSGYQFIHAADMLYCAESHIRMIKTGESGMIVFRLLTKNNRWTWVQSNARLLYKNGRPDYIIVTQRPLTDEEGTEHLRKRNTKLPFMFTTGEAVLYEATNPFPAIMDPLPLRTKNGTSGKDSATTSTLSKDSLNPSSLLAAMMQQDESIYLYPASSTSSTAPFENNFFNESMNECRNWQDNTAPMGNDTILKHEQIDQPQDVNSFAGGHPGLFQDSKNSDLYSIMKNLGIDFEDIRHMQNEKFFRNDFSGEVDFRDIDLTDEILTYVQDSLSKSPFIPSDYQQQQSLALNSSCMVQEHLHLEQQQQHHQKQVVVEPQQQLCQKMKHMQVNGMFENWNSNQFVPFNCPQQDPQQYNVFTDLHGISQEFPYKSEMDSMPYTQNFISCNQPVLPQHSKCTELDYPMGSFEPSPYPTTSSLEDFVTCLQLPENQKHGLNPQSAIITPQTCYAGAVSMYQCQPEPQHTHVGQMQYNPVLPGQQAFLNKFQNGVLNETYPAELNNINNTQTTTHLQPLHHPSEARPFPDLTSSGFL

[5] = human, male, ref McCarthy et al. ([2020]), cited from earlier work
[6] = 60 mg/kg/day, only dosed GD8 to GD11

CS(=O)(=O)c1ccc(-c2cnc(N)c(-c3ccc(C(F)(F)F)nc3)c2)cc1 [MMV390048]
AUC(0-t) ([1]; 1 mg/kg/day): 4090 ng·h/mL
Cmax ([1]; 1 mg/kg/day): 250 ng/mL
Tmax ([1]; 1 mg/kg/day): 4 h
AUC(0-t) ([1]; 3 mg/kg/day): 13600 ng·h/mL
Cmax ([1]; 3 mg/kg/day): 894 ng/mL
Tmax ([1]; 3 mg/kg/day): 2 h
AUC(0-t) ([1]; 10 mg/kg/day): 53300 ng·h/mL
Cmax ([1]; 10 mg/kg/day): 3410 ng/mL
Tmax ([1]; 10 mg/kg/day): 2 h
Female with viable fetuses (pregnant rats [2]; 3 mg/kg/day GD6-GD17): 8/8
Postimplantation loss (%) (pregnant rats [2]; 3 mg/kg/day GD6-GD17): 5.1%
Female with viable fetuses (pregnant rats [2]; 10 mg/kg/day GD6-GD17): 8/8
Fetal BW % from CTL (pregnant rats [2]; 10 mg/kg/day GD6-GD17): −2%
Postimplantation loss (%) (pregnant rats [2]; 10 mg/kg/day GD6-GD17): 1.7%
Female with viable fetuses (pregnant rats [2]; 30 mg/kg/day GD6-GD17): 7/7
Fetal BW % from CTL (pregnant rats [2]; 30 mg/kg/day GD6-GD17): −5%
Heart VSD, fetuses with malformation/total fetuses examined (pregnant rats [2]; 30 mg/kg/day GD6-GD17): 1/43
Heart VSD, litters with malformation/total litters examined (pregnant rats [2]; 30 mg/kg/day GD6-GD17): 1/7
Postimplantation loss (%) (pregnant rats [2]; 30 mg/kg/day GD6-GD17): 5.9%
Treatment‐related skeletal malformations (pregnant rats [2]; 60 mg/kg/day): fused rib, short rib, split sternebra, and fused cervical arch
VSD, number of fetuses (pregnant rats [2]; 60 mg/kg/day): 3 fetuses
VSD, number of litters (pregnant rats [2]; 60 mg/kg/day): 3 litters
hernia of the diaphragm, number of fetuses (pregnant rats [2]; 60 mg/kg/day): 12 fetuses
hernia of the diaphragm, number of litters (pregnant rats [2]; 60 mg/kg/day): 3 litters
Blood vessels IAA, fetuses with malformation/total fetuses examined (pregnant rats [2]; 60 mg/kg/day GD6-GD17): 1/40
Blood vessels IAA, litters with malformation/total litters examined (pregnant rats [2]; 60 mg/kg/day GD6-GD17): 1/8
Female with viable fetuses (pregnant rats [2]; 60 mg/kg/day GD6-GD17): 8/8
Fetal BW % from CTL (pregnant rats [2]; 60 mg/kg/day GD6-GD17): −16%
Heart VSD, fetuses with malformation/total fetuses examined (pregnant rats [2]; 60 mg/kg/day GD6-GD17): 7/40
Heart VSD, litters with malformation/total litters examined (pregnant rats [2]; 60 mg/kg/day GD6-GD17): 3/8
Hernias, fetuses with malformation/total fetuses examined (pregnant rats [2]; 60 mg/kg/day GD6-GD17): 12/40
Hernias, litters with malformation/total litters examined (pregnant rats [2]; 60 mg/kg/day GD6-GD17): 3/8
Postimplantation loss (%) (pregnant rats [2]; 60 mg/kg/day GD6-GD17): 21.9%
litter size (pregnant rats [2]; 60 mg/kg/day, 14 in the control group): 10.6
NOAEL [3]: 20 mg/kg/day
NOAEL for developmental toxicity (pregnant rats [4]): not established
Blood vessels AARS, fetuses with malformation/total fetuses examined (pregnant rats [4]; 20 mg/kg/day GD6-GD17): 2/280
Blood vessels AARS, litters with malformation/total litters examined (pregnant rats [4]; 20 mg/kg/day GD6-GD17): 2/24
Blood vessels ADA, fetuses with malformation/total fetuses examined (pregnant rats [4]; 20 mg/kg/day GD6-GD17): 4/280
Blood vessels ADA, litters with malformation/total litters examined (pregnant rats [4]; 20 mg/kg/day GD6-GD17): 3/24
Blood vessels IAA, fetuses with malformation/total fetuses examined (pregnant rats [4]; 20 mg/kg/day GD6-GD17): 2/280
Blood vessels IAA, litters with malformation/total litters examined (pregnant rats [4]; 20 mg/kg/day GD6-GD17): 2/24
Blood vessels NPT, fetuses with malformation/total fetuses examined (pregnant rats [4]; 20 mg/kg/day GD6-GD17): 1/280
Blood vessels NPT, litters with malformation/total litters examined (pregnant rats [4]; 20 mg/kg/day GD6-GD17): 1/24
Edema, fetuses with malformation/total fetuses examined (pregnant rats [4]; 20 mg/kg/day GD6-GD17): 1/280
Edema, litters with malformation/total litters examined (pregnant rats [4]; 20 mg/kg/day GD6-GD17): 1/24
Female with viable fetuses (pregnant rats [4]; 20 mg/kg/day GD6-GD17): 24/24
Fetal BW % from CTL (pregnant rats [4]; 20 mg/kg/day GD6-GD17): −10%
Heart VSD, fetuses with malformation/total fetuses examined (pregnant rats [4]; 20 mg/kg/day GD6-GD17): 1/280
Heart VSD, litters with malformation/total litters examined (pregnant rats [4]; 20 mg/kg/day GD6-GD17): 1/24
Hernias, fetuses with malformation/total fetuses examined (pregnant rats [4]; 20 mg/kg/day GD6-GD17): 35/280
Hernias, litters with malformation/total litters examined (pregnant rats [4]; 20 mg/kg/day GD6-GD17): 16/24
Postimplantation loss (%) (pregnant rats [4]; 20 mg/kg/day GD6-GD17): 9.6%
females with no viable fetuses, number (pregnant rats [4]; 40 mg/kg/day): 6 females
Blood vessels AARS, fetuses with malformation/total fetuses examined (pregnant rats [4]; 40 mg/kg/day GD6-GD17): 8/97
Blood vessels AARS, litters with malformation/total litters examined (pregnant rats [4]; 40 mg/kg/day GD6-GD17): 8/16
Blood vessels ADA, fetuses with malformation/total fetuses examined (pregnant rats [4]; 40 mg/kg/day GD6-GD17): 9/97
Blood vessels ADA, litters with malformation/total litters examined (pregnant rats [4]; 40 mg/kg/day GD6-GD17): 7/16
Blood vessels IAA, fetuses with malformation/total fetuses examined (pregnant rats [4]; 40 mg/kg/day GD6-GD17): 4/97
Blood vessels IAA, litters with malformation/total litters examined (pregnant rats [4]; 40 mg/kg/day GD6-GD17): 4/16
Blood vessels NPT, fetuses with malformation/total fetuses examined (pregnant rats [4]; 40 mg/kg/day GD6-GD17): 9/97
Blood vessels NPT, litters with malformation/total litters examined (pregnant rats [4]; 40 mg/kg/day GD6-GD17): 6/16
Edema, fetuses with malformation/total fetuses examined (pregnant rats [4]; 40 mg/kg/day GD6-GD17): 1/97
Edema, litters with malformation/total litters examined (pregnant rats [4]; 40 mg/kg/day GD6-GD17): 1/16
Female with viable fetuses (pregnant rats [4]; 40 mg/kg/day GD6-GD17): 16/22
Fetal BW % from CTL (pregnant rats [4]; 40 mg/kg/day GD6-GD17): −24%
Heart Thick VW, fetuses with malformation/total fetuses examined (pregnant rats [4]; 40 mg/kg/day GD6-GD17): 1/97
Heart Thick VW, litters with malformation/total litters examined (pregnant rats [4]; 40 mg/kg/day GD6-GD17): 1/16
Heart VSD, fetuses with malformation/total fetuses examined (pregnant rats [4]; 40 mg/kg/day GD6-GD17): 21/97
Heart VSD, litters with malformation/total litters examined (pregnant rats [4]; 40 mg/kg/day GD6-GD17): 8/16
Hernias, fetuses with malformation/total fetuses examined (pregnant rats [4]; 40 mg/kg/day GD6-GD17): 63/97
Hernias, litters with malformation/total litters examined (pregnant rats [4]; 40 mg/kg/day GD6-GD17): 15/16
Postimplantation loss (%) (pregnant rats [4]; 40 mg/kg/day GD6-GD17): 66.45%
mean maternal body weight gain, % of controls (pregnant rats [4]; 40 mg/kg/day): 41 % of controls
females with no viable fetuses, number (pregnant rats [4]; 60 mg/kg/day): 11 females
mean maternal body weight gain, % of controls (pregnant rats [4]; 60 mg/kg/day): 49 % of controls
Blood vessels AARS, fetuses with malformation/total fetuses examined (pregnant rats [4]; [6]): 12/65
Blood vessels AARS, litters with malformation/total litters examined (pregnant rats [4]; [6]): 12/14
Blood vessels ADA, fetuses with malformation/total fetuses examined (pregnant rats [4]; [6]): 10/65
Blood vessels ADA, litters with malformation/total litters examined (pregnant rats [4]; [6]): 6/14
Blood vessels IAA, fetuses with malformation/total fetuses examined (pregnant rats [4]; [6]): 1/65
Blood vessels IAA, litters with malformation/total litters examined (pregnant rats [4]; [6]): 1/14
Blood vessels NPT, fetuses with malformation/total fetuses examined (pregnant rats [4]; [6]): 10/65
Blood vessels NPT, litters with malformation/total litters examined (pregnant rats [4]; [6]): 6/14
Edema, fetuses with malformation/total fetuses examined (pregnant rats [4]; [6]): 2/65
Edema, litters with malformation/total litters examined (pregnant rats [4]; [6]): 1/14
Female with viable fetuses (pregnant rats [4]; [6]): 14/25
Fetal BW % from CTL (pregnant rats [4]; [6]): −26%
Heart Thick VW, fetuses with malformation/total fetuses examined (pregnant rats [4]; [6]): 3/65
Heart Thick VW, litters with malformation/total litters examined (pregnant rats [4]; [6]): 3/14
Hernias, fetuses with malformation/total fetuses examined (pregnant rats [4]; [6]): 31/65
Hernias, litters with malformation/total litters examined (pregnant rats [4]; [6]): 11/14
Postimplantation loss (%) (pregnant rats [4]; [6]): 79.22% and 79.2%
IC50 (PI4Kα): 18.7 µM
IC50 (PI3Kγ): 4.3 µM
IC50 (AhR): 7.9 µM
AUC(0−inf) ([5]; dose 40 mg): 30,320 hr*ng/ml
C max ([5]; dose 40 mg): 272.7 ng/mL
T max ([5]; dose 40 mg): 1.5 h
AUC(0−inf) ([5]; dose 80 mg): 82,680 hr*ng/ml
C max ([5]; dose 80 mg): 561 ng/mL
AUC(0−inf) ([5]; dose 120 mg): 137,800 hr*ng/ml
C max ([5]; dose 120 mg): 1,094 ng/ml
T max ([5]; dose 120 mg): 1 h
